By fold induction is commonly meant the signal under treatment as a multiple of the control signal. Broadly, the IC50 is the point on the concentration scale where inhibition reaches its midpoint. Lower therefore signals higher potency.

Data set [1] has as its target T1, CYP1A1 (Mus musculus, UniProt P00184).
T1 sequence (P00184 whole entry): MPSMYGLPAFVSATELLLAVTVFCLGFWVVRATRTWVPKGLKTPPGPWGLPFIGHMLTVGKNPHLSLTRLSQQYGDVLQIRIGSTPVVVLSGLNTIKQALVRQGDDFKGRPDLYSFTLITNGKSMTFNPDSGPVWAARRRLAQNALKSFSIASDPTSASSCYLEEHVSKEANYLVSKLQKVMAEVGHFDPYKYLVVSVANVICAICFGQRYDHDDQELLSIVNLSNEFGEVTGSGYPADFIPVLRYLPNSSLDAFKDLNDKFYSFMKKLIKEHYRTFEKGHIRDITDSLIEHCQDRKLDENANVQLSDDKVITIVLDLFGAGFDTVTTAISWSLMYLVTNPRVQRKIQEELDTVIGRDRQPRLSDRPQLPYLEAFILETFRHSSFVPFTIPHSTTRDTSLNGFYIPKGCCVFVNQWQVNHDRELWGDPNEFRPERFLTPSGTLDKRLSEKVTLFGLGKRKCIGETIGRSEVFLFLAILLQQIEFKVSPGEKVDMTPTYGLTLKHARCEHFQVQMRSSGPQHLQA
In words: Induction of CYP1A1 activity in mouse Hepa-1c1c7 cells assessed as induction ratio at 15 uM by EROD assay relative to control. In kind it is ADME, cell-based. An outline of the steps:
(§1)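 Hepa1c1c7 cells were seeded at 10,000 per well and grown 24 h. They were then exposed 48 h to compound (final DMSO 0.5% v/v) at about 4 × the NQO1 CD. After a PBS wash, cells got 5 µM 7-ethoxyresorufin plus 2 mM salicylamide in medium, 37 °C, 40 min. Resorufin was read at ex 530/em 590 nm, corrected for compound fluorescence. Ratio = (F treated − blank)/(F DMSO control − blank); mean ± SD, n = 3.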

Data set [2] is described as follows: Cytotoxicity against mouse Hepa-1c1c7 cells after 48 hrs by MTT assay. In kind it is cell-based. The following applies: hepa-1c1c7, 48 h. A digest of the protocol:
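Murine hepatoma cells in α-MEM with 10% heat- and charcoal-treated fetal calf serum, passages 6–17; MTT read-out as for the cancer lines but with 48 h compound exposure. Highest concentration tested 25 µM. IC50 from survival-versus-concentration curve; mean and SD, n = 3.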
For orientation: Tetrazolium assays rely on reduction of a dye to a coloured formazan, in cell work by metabolically active cells.

The target in data set [3] is NAD(P)H dehydrogenase [quinone] 1 (Mus musculus) (UniProt Q64669). Description: Induction of NQO1 activity in mouse Hepa-1c1c7 cells assessed as induction ratio at 15 uM after 48 hrs by MTT assay relative to control. In kind it is cell-based. A digest of the protocol:
(§2)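 Hepa1c1c7 cells, 10,000 per well, 24 h, were then treated 48 h (DMSO ≤0.5%). Digitonin/EDTA lysates were assayed for menadione-dependent MTT-formazan formation using a G6P/G6PDH NADPH-generating mix with FAD at pH 7.4. The reaction ran 5 min, was stopped with dicoumarol, and read at A590. Degree of induction = (A test − blank)/(A control − blank). Ratios were read off the induction–concentration plot at the EROD test concentration.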

Data set [4] deals with T1, CYP1A1. Description: Induction of CYP1A1 activity in mouse Hepa-1c1c7 cells assessed as induction ratio at 50 nM after 48 hrs by EROD assay relative to control. In kind it is ADME, cell-based. A digest of the protocol: as §1
In data set [5] the target is NAD(P)H dehydrogenase [quinone] 1 (Mus musculus) (UniProt Q64669). Description: Induction of NQO1 activity in mouse Hepa-1c1c7 cells assessed as induction ratio at 50 nM after 48 hrs by MTT assay relative to control. The class given is cell-based. A digest of the protocol:
as §2

The nature of data set [6]: Ratio of induction of NQO1 activity to induction of CYP1 activity in mouse Hepa-1c1c7 cells at 50 nM after 48 hrs.
Data set [7] has as its system HCT-116. In words: Cell cycle arrest in human HCT116 cells released from G2 block assessed as accumulation at sub G1 phase at 2.5 uM after 24 hrs by flow cytometry. The class given is functional. (In general: Flow cytometry measures light scatter and fluorescence of single cells or particles in a stream.)
Data set [8] has as its system MCF7. In words: Selectivity ratio of IC50 for human CCL186 cells to IC50 for human MCF7 cells. A digest of the protocol:
(§3)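 MTT assay. MCF7 and CCL186 cells were grown in EMEM/10% FBS, HCT116 in McCoy's 5A/10% FBS. Seeding was 10,000 (MCF7), 4000 (HCT116) and 5000 (CCL186) cells per well, 24 h. Compound exposure was 72 h, DMSO ≤1% final. MTT 0.5 mg/ml for 3 h, formazan dissolved in DMSO, A590. IC50 came from sigmoidal survival curves, with 3 separate occasions per concentration. Ratio = IC50 CCL186 / IC50 of the cancer line.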

Data set [9] relates to HCT-116. Description: Cell cycle arrest in human HCT116 cells released from G1 block assessed as accumulation at G2/M phase at 2.5 uM after 24 hrs by flow cytometry. The class given is functional.
Data set [10] relates to HCT-116. Description: Cell cycle arrest in human HCT116 cells released from G1 block assessed as accumulation at G1 phase at 2.5 uM after 24 hrs by flow cytometry. In kind it is functional.
The target of data set [11] is T1, CYP1A1. Description: Induction of CYP1A1 activity in mouse Hepa-1c1c7 cells assessed as induction ratio at 0.5 uM after 48 hrs by EROD assay relative to control. The class given is ADME, cell-based. An outline of the steps: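 About 10,000 Hepa1c1c7 cells/well cultured 24 h, then compound (0.5% DMSO final) for 48 h, at roughly 4 × the concentration doubling NQO1 activity. After PBS wash, cells given 5 µM 7-ethoxyresorufin plus 2 mM salicylamide, 37 °C, 40 min; resorufin fluorescence ex 530/em 590 nm, corrected for compound fluorescence. Ratio = (treated − blank)/(DMSO control − blank); mean ± SD, n = 3.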

Data set [12] deals with HCT-116. Description: Cell cycle arrest in human HCT116 cells released from G2 block assessed as accumulation at G1 phase at 2.5 uM after 24 hrs by flow cytometry. In kind it is functional.
A short description of data set [13]: Selectivity ratio of IC50 for human CCL186 cells to IC50 for human HCT116 cells. The following applies: CCL186 cells and HCT116 cells, read-out: Ratio IC50. The class given is ADME, cell-based, HCT-116. A digest of the protocol:
as §3

Data set [14] relates to HCT-116. Description: Cell cycle arrest in human HCT116 cells released from G1 block assessed as accumulation at sub G1 phase at 2.5 uM after 24 hrs by flow cytometry. In kind it is functional.
Data set [15] has as its target NAD(P)H dehydrogenase [quinone] 1 (Mus musculus) (UniProt Q64669). Description: Induction of NQO1 activity in mouse Hepa-1c1c7 cells assessed as induction ratio at 0.5 uM after 48 hrs by MTT assay relative to control. The class given is cell-based. An outline of the steps:
as §2

The test system of data set [16] is HCT-116. Description: Antiproliferative activity against human HCT116 cells after 72 hrs by MTT assay. The class given is functional, cell-based. The following applies: HCT-116, 72 h. A digest of the protocol:
(§4)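 Cells seeded at 10,000 (MCF7), 4000 (HCT116) or 5000 (CCL186) per well and grown 24 h; MCF7 and CCL186 in EMEM with pyruvate, glutamine, 10% FBS; HCT116 in McCoy's 5A with 10% FBS. Compounds from DMSO stocks (≤1% DMSO final), 72 h exposure; MTT 0.5 mg/ml for 3 h, formazan in DMSO read at 590 nm. IC50 from sigmoidal survival curve, three separate occasions.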

Data set [17] can be described thus: Antiproliferative activity against human CCL186 cells after 72 hrs by MTT assay. In kind it is cell-based. The following applies: CCL186, 72 h. A digest of the protocol: as §4
Data set [18] deals with HCT-116. Description: Cell cycle arrest in human HCT116 cells released from G2 block assessed as accumulation at S phase at 2.5 uM after 24 hrs by flow cytometry. The class given is functional.
The subject of data set [19] is MCF7. Description: Antiproliferative activity against human MCF7 cells after 72 hrs by MTT assay. The class given is functional, cell-based. The following applies: MCF7, 72 h. A digest of the protocol:
as §4

Data set [20] deals with HCT-116. In words: Cell cycle arrest in human HCT116 cells released from G2 block assessed as accumulation at G2/M phase at 2.5 uM after 24 hrs by flow cytometry. The class given is functional.
The subject of data set [21] is HCT-116. In words: Cell cycle arrest in human HCT116 cells released from G1 block assessed as accumulation at S phase at 2.5 uM after 24 hrs by flow cytometry. In kind it is functional.

Sequence of NAD(P)H dehydrogenase [quinone] 1 (Mus musculus) (Q64669 whole entry): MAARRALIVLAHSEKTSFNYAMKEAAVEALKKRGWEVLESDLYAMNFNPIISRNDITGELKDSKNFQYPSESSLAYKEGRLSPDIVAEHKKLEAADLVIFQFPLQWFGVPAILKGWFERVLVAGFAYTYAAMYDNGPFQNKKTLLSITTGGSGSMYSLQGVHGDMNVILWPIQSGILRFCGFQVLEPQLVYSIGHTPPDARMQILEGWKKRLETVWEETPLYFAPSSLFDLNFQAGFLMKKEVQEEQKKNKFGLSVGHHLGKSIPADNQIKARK

For `O=C1Nc2ccccc2/C1=C\c1ccc(F)cc1F`, the fold induction at 15 µM in [1] was 1.89. Moreover, the IC50 in data set [2] was over 25000 nM. Besides, the Ratio in data set [3] came out at 5.06.
As for `O=C1Nc2ccccc2/C1=C1\C(=O)Nc2cc(Cl)ccc21`, in data set [4], the fold induction at 48 h, 0.05 µM came out at 2.09. Further, the Ratio in data set [5] came out at 2.88; in data set [6], 1.38. For the same compound, the IC50 in data set [2] is over 25000 nM.
With `COc1cccc(/C=C2/C(=O)Nc3cc(OC)ccc32)c1`, the Activity stood at 30.54% in data set [7]; 71.54% in [9]; 10.56% in data set [10]; 26.01% in [12]; 4.22% in [14]; 15.36% in data set [18]. In addition, the figures for the Activity in data set [20] and in [21] were 43.57% and 13.81%, respectively. In addition, the “Ratio IC50” value in data set [8] worked out at 1.5. Also, the fold induction at 48 h, 0.5 µM in data set [11] was determined as 1.13. Besides, in data set [13], the selectivity ratio is 1.4. Besides, the Ratio in data set [15] was found to be 3.08. For the same compound, the IC50 in data set [16] worked out at 1200 nM; in data set [2], 9800 nM; in data set [17], 1800 nM; in data set [19] it was 1300 nM.

The values are drawn from ChEMBL document CHEMBL1153905, “Functionalized 3-benzylidene-indolin-2-ones: inducers of NAD(P)H-quinone oxidoreductase 1 (NQO1) with antiproliferative activity” (Bioorg Med Chem, 2009).
